Measurements as given in PubChem BioAssay.
Active and inactive are the calls of the source.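 How the source made its calls, unless noted: active means viability loss from added drug above about 55%, and viability with drug at most 40%, in both replicates (limit read from the data, passing the limit was not always enough); inconclusive means both conditions met in only one replicate; inactive means neither replicate meets both conditions.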

Key:
[1] = reducers of endogenous Her2 protein level, primary screen, SKBR3 breast tumor cells, AlphaScreen, ATP viability (AID 461;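 active means Her2 level under about 52% in both replicate screens, with viability over 70% of control, limit read from the data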;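 on Her2 level: lower value means less Her2 protein in the cells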;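 on viability: percent of carrier control wells set as 100% viability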); settings: 18-24 h, measured here: SKBR3 viability, ATP luminescence, at 10 µM
[2] = molecular target: Receptor tyrosine-protein kinase erbB-2 (Homo sapiens) (UniProt P04626); assay: as above; settings: 18-24 h, at 10 µM, stronger effect = lower value
Receptor tyrosine-protein kinase erbB-2 (Homo sapiens), sequence (P04626 whole entry, looked up): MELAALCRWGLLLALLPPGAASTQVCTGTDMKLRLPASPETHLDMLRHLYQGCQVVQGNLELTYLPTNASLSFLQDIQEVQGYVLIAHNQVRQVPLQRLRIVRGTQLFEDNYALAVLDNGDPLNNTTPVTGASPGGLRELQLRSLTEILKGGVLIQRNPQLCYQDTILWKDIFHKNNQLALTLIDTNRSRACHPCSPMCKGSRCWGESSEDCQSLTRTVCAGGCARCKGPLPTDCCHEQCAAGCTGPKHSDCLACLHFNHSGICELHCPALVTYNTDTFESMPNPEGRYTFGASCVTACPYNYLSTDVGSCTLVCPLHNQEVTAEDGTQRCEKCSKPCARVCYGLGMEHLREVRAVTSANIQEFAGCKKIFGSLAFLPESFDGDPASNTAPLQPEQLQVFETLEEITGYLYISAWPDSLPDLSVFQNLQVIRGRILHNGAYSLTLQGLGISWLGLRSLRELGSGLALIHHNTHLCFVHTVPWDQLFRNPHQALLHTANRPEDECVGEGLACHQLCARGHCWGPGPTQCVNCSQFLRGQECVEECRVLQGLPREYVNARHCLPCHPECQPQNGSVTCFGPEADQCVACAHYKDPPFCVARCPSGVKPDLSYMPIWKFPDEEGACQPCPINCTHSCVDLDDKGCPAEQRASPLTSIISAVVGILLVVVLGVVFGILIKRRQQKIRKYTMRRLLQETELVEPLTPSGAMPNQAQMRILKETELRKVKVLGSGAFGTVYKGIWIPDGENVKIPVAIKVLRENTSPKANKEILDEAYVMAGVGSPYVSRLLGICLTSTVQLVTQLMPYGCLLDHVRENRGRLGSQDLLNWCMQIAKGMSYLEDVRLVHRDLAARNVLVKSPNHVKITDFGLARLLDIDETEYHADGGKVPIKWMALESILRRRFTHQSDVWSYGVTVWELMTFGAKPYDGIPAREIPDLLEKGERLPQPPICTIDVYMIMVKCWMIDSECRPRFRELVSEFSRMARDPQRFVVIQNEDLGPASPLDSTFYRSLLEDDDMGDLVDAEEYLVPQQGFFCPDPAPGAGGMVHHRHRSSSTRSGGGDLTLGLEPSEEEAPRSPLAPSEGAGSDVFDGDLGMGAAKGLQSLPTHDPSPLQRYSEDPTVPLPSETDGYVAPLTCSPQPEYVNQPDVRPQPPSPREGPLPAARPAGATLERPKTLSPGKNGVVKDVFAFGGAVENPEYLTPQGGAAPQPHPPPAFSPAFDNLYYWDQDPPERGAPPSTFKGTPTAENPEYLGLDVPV

[3] = SK-BR-3 cell growth inhibitors, pilot screen, 24 h, human (AID 572;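 active means viability at or below 10% of carrier control in both of two separate runs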;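 further: compound exposure lasted between 18 and 24 h rather than exactly 24 h; 100% = carrier-treated control wells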); settings: SK-BR-3 viability, CellTiter-Glo luminescence, at 10 µM, stronger effect = lower value
[4] = HUVEC growth inhibition – cell-based, human, primary screen (AID 575;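 active means viability at or below 30% in both replicate assays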;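 further: 100% = median of untreated cell wells with 0.1% DMSO on each plate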); settings: HUVEC proliferation, CellTiter-Glo luminescence, 72 h; at 10 µM; stronger effect = lower value
How it was run: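 Timing: 72 h treatment at 37 °C; material: HUVEC primary cells; technique: CellTiter-Glo luminescence measuring cellular ATP; controls: vehicle and MePR control wells; measure: percent of median DMSO-control luminescence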

[5] = growth inhibitors of H69AR lung tumor, primary screen, human, duplicate replicates (AID 580;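 active means viability at or under a set limit in both replicates, limit being median viability minus 3 SD, cut at about 48% in these data, passing the limit was not always enough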;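 further: 100% = mean luminescence of untreated wells and 0% = no signal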); settings: H69AR lung tumor cells viability, ATP luminescence, 72 h; at 10 µM; stronger effect = lower value
[6] = reversal of MRP1-mediated doxorubicin resistance, pilot screen, H69AR cells, doxorubicin co-treatment (AID 601); settings: CellTiter-Glo, 72 h, at 10 µM; for differential viability (reversal): stronger effect = higher value
[7] = 384-well plate pilot, post-Golgi transport modulator project, inhibition of yeast transport mutant growth (AID 636; in the data active means inhibition above about 31%); settings: absorbance 615 nm, about 18 h, stronger effect = higher value
[8] = growth suppression of yeast trafficking mutant, preliminary HTS, modulators of trafficking downstream of Golgi apparatus project, 1536-format plate, OD 615 nm (AID 637; in the data active means inhibition above about 30%); settings: yeast transport mutant growth, absorbance 615 nm, 18 h; stronger effect = higher value
[9] = H69AR cells + 2 uM doxorubicin, measured here: viability with 2 uM doxorubicin, stronger effect = lower value
[10] = H69AR cells, compound alone cytotoxicity

Row | Compound | viability [1] | Her2 level [2] | viability [3] | viability [4] | viability [5] | differential viability (reversal) ([6]; H69AR cells + 2 uM doxorubicin) | viability [6, 9] | viability [6, 10] | inhibition [7] | inhibition [8]
1 | Cc1ccc(/C(O)=C2/C(=O)C(=O)N(Cc3ccco3)C2c2cccs2)cc1 (stereo not given) | 103% | 114% (inactive) | 103% (inactive) | 101% (inactive) | 67.6% (inactive) | -13.1% (inactive) | 80.7% | 67.6% | -5.21% (inactive) | -7.78% (inactive)
2 | O=S(=O)(c1cc(Cl)ccc1Br)N1CCOCC1 | 95.5% | 108% (inactive) | 95.5% (inactive) | 103% (inactive) | 91% (inactive) | 0.56% (inactive) | 90.4% | 91% | -2.99% (inactive) | -0.17% (inactive)
3 | CCOP(=O)(c1ccc(N(C)C)cc1)C(O)c1ccccc1OC (stereo not given) | 86% | 98.5% (inactive) | 86% (inactive) | 115% (inactive) | 98.7% (inactive) | 3.56% (inactive) | 95.1% | 98.7% | -1.07% (inactive) | -3.65% (inactive)
4 | Cc1nn(C)c(C)c1CNC(=O)c1cc2n(n1)C(C(F)(F)F)CC(c1cccs1)N2 (stereo not given) | 89.5% | 83% (inactive) | 89.5% (inactive) | 107% (inactive) | 112% (inactive) | 18.2% (inactive) | 93.9% | 112% | 0.41% (inactive) | 0.32% (inactive)
5 | COc1cc(-c2nnc(SCC(=O)c3ccc(C)cc3)o2)cc(OC)c1OC | 90% | 97.5% (inactive) | 90% (inactive) | 64.8% (inactive) | 74.5% (inactive) | -19.7% (inactive) | 94.2% | 74.5% | -1.45% (inactive) | 0.16% (inactive)
6 | CNC(=O)CSc1nnc(-c2cccc(S(=O)(=O)N3CCOCC3)c2)n1-c1ccc(F)cc1 | 78.5% | 95% (inactive) | 78.5% (inactive) | 99.9% (inactive) | 93.2% (inactive) | -5.28% (inactive) | 98.5% | 93.2% | 0% (inactive) | -2.5% (inactive)
7 | CCC(NC(=O)Nc1cc(OC)c(OC)c(OC)c1)(C(F)(F)F)C(F)(F)F | 112% | 83.5% (inactive) | 112% (inactive) | 105% (inactive) | 93% (inactive) | -7.81% (inactive) | 101% | 93% | -4.47% (inactive) | 11% (inactive)
8 | O=C(NCC1CCCO1)C1c2ccccc2C(=O)N1C1CCCCCC1 (stereo not given) | 105% | 89% (inactive) | 105% (inactive) | 88.9% (inactive) | 104% (inactive) | 6.58% (inactive) | 97.6% | 104% | -2.6% (inactive) | 1.43% (inactive)
9 | CCOC(=O)C1CCCN(c2cc(=O)n(Cc3ccc(F)cc3)c(=O)[nH]2)C1 (stereo not given) | 92% | 87% (inactive) | 92% (inactive) | 92.6% (inactive) | 97.2% (inactive) | 3.08% (inactive) | 94.1% | 97.2% | -4.67% (inactive) | 0.33% (inactive)
10 | CCOC(=O)C1=C(C)NC2=C(C(=O)CC(C)(C)C2)C1c1ccc(N(C)C)cc1 (stereo not given) | 93% | 116% (inactive) | 93% (inactive) | 87% (inactive) | 94.3% (inactive) | -2.37% (inactive) | 96.6% | 94.3% | 1.3% (inactive) | -5.9% (inactive)
11 | CC(=O)N1CCN(C(C)=O)C1c1ccccc1 | 93.5% | 136% (inactive) | 93.5% (inactive) | 77.9% (inactive) | 91.4% (inactive) | 2.34% (inactive) | 89.1% | 91.4% | 3.46% (inactive) | -7% (inactive)
12 | Cc1ccc(NC(=O)c2ccc(NS(=O)(=O)c3c(C)noc3C)cc2)cc1C | 97% | 81.5% (inactive) | 97% (inactive) | 84.1% (inactive) | 95% (inactive) | 11.6% (inactive) | 83.4% | 95% | -2.24% (inactive) | -4.55% (inactive)
13 | Cc1cc(NC(=O)CCC(=O)N(CC(=O)NC2CCCC2)Cc2ccc(F)cc2)no1 | 101% | 94% (inactive) | 101% (inactive) | 88.9% (inactive) | 95.6% (inactive) | 12.9% (inactive) | 82.7% | 95.6% | -5.87% (inactive) | -5.08% (inactive)
14 | CS(=O)(=O)N1CCCC(C(=O)NCCCN2CCC(Cc3ccccc3)CC2)C1 (stereo not given) | 108% | 115% (inactive) | 108% (inactive) | 101% (inactive) | 103% (inactive) | 0.23% (inactive) | 103% | 103% | 2.6% (inactive) | -5.56% (inactive)
15 | COC(=O)c1sc(N2C(=O)C(O)=C(C(=O)c3ccc(C)o3)C2c2ccc(F)cc2)nc1C (stereo not given) | 95% | 81.5% (inactive) | 95% (inactive) | 113% (inactive) | 135% (inactive) | 61.4% (inactive) | 73.8% | 135% | -1.08% (inactive) | -1.48% (inactive)
